How the values were obtained:
[1] = species on record: Homo sapiens; experiment: Selectivity for human A2B receptor over human A1 receptor
[2] = target: T1, Adenosine receptor A3 (Homo sapiens, UniProt P0DMS8); experiment: Displacement of [125I]-AB-MECA from human A3 receptor expressed in CHO cells; format: cell-based
T1 sequence (P0DMS8 whole entry): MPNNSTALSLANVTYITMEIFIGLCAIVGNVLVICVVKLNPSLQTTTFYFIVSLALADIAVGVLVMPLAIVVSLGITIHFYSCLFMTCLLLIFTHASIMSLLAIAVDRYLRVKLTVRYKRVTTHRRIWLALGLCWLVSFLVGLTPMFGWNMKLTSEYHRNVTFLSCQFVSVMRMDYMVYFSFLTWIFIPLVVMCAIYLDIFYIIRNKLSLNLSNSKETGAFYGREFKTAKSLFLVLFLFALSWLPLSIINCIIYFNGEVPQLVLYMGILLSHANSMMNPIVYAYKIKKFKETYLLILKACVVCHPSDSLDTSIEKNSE
Summary of the method: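 A3 binding: competition for sites labeled by 125I-AB-MECA using CHO cells expressing the A3 receptor.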

[3] = target: Adenosine receptor A2a (Homo sapiens, UniProt P29274); experiment: Displacement of [3H]ZM241385 from human A2A receptor expressed in HEK293 cell membranes
Chain of Adenosine receptor A2a (P29274 whole entry): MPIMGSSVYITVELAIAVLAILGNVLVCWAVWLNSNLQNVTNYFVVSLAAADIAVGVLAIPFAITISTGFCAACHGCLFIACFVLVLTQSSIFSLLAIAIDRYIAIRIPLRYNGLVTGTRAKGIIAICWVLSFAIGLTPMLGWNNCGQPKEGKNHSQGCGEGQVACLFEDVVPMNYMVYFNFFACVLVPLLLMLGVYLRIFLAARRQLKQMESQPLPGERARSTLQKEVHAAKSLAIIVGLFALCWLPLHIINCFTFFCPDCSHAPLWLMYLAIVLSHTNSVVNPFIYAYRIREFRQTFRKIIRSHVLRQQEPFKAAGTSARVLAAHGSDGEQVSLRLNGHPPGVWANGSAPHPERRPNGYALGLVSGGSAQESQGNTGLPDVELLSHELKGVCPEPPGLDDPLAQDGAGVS
Summary of the method: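 A2A affinity by competition with 3H-ZM241385 (2 nM) for binding sites in membranes from HEK-A2A cells.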

[4] = target: T2, Adenosine receptor A2b (Homo sapiens, UniProt P29275); experiment: Displacement of [3H]-ZM241385 from human A2B receptor expressed in HEK293 cell membranes
T2 sequence (P29275 whole entry): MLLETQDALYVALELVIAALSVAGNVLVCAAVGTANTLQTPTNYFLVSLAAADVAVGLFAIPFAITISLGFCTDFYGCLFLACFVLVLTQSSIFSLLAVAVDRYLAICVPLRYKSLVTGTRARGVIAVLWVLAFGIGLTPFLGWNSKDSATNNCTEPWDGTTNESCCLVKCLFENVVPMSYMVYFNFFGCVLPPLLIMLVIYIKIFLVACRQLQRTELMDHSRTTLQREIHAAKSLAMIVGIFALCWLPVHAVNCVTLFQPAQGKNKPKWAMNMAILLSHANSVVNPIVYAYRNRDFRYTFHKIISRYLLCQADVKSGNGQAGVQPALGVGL
Summary of the method: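 Membranes from HEK cells expressing A2B; binding sites labeled with 3H-ZM241385 at 14 nM and displaced competitively.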

[5] = target: T3, Adenosine receptor A1 (Homo sapiens, UniProt P30542); experiment: Displacement of [3H]-CPX from human A1 receptor expressed in CHO cell membranes
T3 sequence (P30542 whole entry): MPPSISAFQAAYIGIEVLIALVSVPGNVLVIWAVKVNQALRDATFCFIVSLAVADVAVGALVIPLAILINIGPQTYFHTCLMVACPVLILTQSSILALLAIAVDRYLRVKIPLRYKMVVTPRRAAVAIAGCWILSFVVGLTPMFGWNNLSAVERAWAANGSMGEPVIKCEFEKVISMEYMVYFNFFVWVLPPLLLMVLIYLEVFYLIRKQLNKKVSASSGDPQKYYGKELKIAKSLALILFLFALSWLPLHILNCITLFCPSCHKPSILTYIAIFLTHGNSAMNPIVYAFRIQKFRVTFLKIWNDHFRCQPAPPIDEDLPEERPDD
Summary of the method: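 Competitive binding on membranes prepared from A1-expressing CHO cells, radioligand 3H-CPX at 0.5 nM.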

[6] = species on record: Homo sapiens; experiment: Selectivity for human A2B receptor over human A2A receptor
[7] = species on record: Homo sapiens; experiment: Selectivity for human A2B receptor over human A3 receptor

Ratio Ki [1] | Ki [2] | Ki [3] | Ki [4] | Ki [5] | Ratio Ki [6] | Ratio Ki [7] | SMILES
> 270 | > 9 µM | > 5 µM | 22 nM | > 6 µM | > 230 | > 400 | CCCn1c(=O)[nH]c2nc(-c3cnn(Cc4cc(-c5ccccc5)on4)c3)[nH]c2c1=O
90 | > 9 µM | > 5 µM | 15 nM | 1.4 µM | > 300 | > 600 | CCCn1c(=O)[nH]c2nc(-c3cnn(Cc4noc(-c5ccc(C(F)(F)F)cc5)n4)c3)[nH]c2c1=O
> 460 | > 9 µM | > 5 µM | 13 nM | > 6 µM | > 380 | > 700 | O=c1[nH]c2nc(-c3cnn(Cc4noc(-c5ccc(C(F)(F)F)cc5)n4)c3)[nH]c2c(=O)n1CC1CC1
150 | 1.5 µM | 3.8 µM | 37 nM | 5.6 µM | 100 | 40 | CCn1c(=O)[nH]c2nc(-c3cnn(Cc4ccccc4)c3)[nH]c2c1=O
